Measured values: paper PMC11734723 (Science Advances, 2025)
Like-named read-outs stand apart in the source and are kept apart here.

Tests used:
[1] = target: T1, mouse TRPC4β (Mus musculus, UniProt Q9QUQ5); assay: Whole-cell patch clamp of Englerin A-induced TRPC4 currents in HEK293 cells; type: cell-based; conditions: for decrease of EA-induced TRPC4 current 45 s after the peak: EA 30 nM
T1 sequence (Q9QUQ5 1-890 isoform Q9QUQ5-2): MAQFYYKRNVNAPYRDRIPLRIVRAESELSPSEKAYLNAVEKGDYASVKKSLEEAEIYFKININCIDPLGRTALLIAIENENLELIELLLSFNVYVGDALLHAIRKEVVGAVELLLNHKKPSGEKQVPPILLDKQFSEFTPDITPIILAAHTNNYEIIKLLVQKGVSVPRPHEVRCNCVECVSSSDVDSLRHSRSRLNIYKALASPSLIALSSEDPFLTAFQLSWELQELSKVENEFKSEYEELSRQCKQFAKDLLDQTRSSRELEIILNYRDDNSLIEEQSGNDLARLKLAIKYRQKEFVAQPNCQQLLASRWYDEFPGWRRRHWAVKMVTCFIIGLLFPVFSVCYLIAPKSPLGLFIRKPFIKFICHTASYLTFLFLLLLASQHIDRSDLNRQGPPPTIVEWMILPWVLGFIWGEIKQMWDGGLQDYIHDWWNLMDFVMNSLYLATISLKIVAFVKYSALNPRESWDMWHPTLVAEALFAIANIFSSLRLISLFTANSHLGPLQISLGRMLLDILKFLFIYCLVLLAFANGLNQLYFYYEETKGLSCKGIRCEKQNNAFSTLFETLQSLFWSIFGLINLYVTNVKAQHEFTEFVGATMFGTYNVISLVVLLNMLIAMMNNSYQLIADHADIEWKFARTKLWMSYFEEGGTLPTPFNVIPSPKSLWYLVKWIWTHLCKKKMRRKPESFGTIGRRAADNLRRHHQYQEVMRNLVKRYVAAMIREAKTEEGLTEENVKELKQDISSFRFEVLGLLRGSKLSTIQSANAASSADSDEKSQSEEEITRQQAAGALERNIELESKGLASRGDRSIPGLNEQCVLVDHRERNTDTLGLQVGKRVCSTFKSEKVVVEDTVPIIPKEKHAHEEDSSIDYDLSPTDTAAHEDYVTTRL
Summary of the method: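 Whole-cell recordings were made from HEK293 cells transiently expressing mouse TRPC4β, using ramps from −100 to +100 mV (200 ms, every 5 s; holding 0 mV). Pipette: CsCl with BAPTA (free Ca²⁺ 400 nM), pH 7.2; bath pH 7.4. After ~30 s in nominally Ca²⁺-free bath, Englerin A (30 nM) was applied. About 10 s after peak, Englerin A plus test compound (10, 30, 100 or 1000 nM) was perfused for ~90–100 s. Currents were read at ±100 mV.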

[2] = test system: murine BMSMCs; assay: Basal intracellular Ca2+ during osteoclastogenesis of murine BMSMCs; type: cell-based, mouse; conditions: ELP-004 100 nM
Summary of the method: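 C57Bl/6 bone marrow/spleen myeloid cells were grown in αMEM, 10% FBS, and mCSF (50 ng/ml). RANKL (1 or 100 ng/ml) was added at 24 h. After 2–3 days, TNFα (2 ng/ml), LTB4 (50 nM) and test compound (100 nM) were added as indicated, with media refreshed every 3–5 days. On days 1, 7, 14 and 21, cells were Fura2-loaded (2 µM, 30 min, RT; 30 min de-esterification) in pH 7.2 buffer. Basal Ca²⁺ was read as the 340/380 ratio.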

[3] = test system: murine BMSMCs; type: cell-based, mouse; conditions: ELP-004 100 nM
[4] = test system: Human PBMCs; assay: TRAP staining, multinucleation and cell size of human PBMC-derived osteoclasts; type: cell-based; conditions: ELP-004 100 nM; for effect on multinucleation: 14 days
Summary of the method: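 Human PBMCs were grown with human mCSF (50 ng/ml) plus RANKL (100 ng/ml), or RANKL (1 ng/ml) with TNFα (2 ng/ml), ±test compound (100 nM), for 14 days. Cells were fixed with 2% PFA (30 min, RT) and stained for TRAP with ELF-97 (200 µM) in acetate/nitrite/tartrate buffer (15 min, RT). After permeabilisation, nuclei were counterstained with 7-AAD. Confocal images were scored for TRAP intensity, TRAP-positive cells and nuclei per cell.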

## CCC(=O)N(C)c1ccc(Cl)c(Cl)c1 [ELP-004]
[1]; 10 nM ELP-004, +100 mV
  decrease of EA-induced TRPC4 current 45 s after the peak: 37%
[1]; 10 nM ELP-004, −100 mV
  decrease of EA-induced TRPC4 current 45 s after the peak: 58%
[1]; 1 μM ELP-004
  inhibition of EA-induced TRPC4 currents: lost its inhibitory action
[1]; 30 and 100 nM ELP-004 versus 10 nM
  inhibition of EA-induced TRPC4 currents at higher concentrations: did not show stronger inhibitory effects
[2]; LTB4 (50 nM)/RANKL (1 ng/ml)
  effect on Ca2+ elevation: significantly attenuated
[2]; RANKL-induced (100 ng/ml), days 1-21
  effect on basal Ca2+ levels: no significant effect
[2]; TNFα (2 ng/ml)/RANKL (1 ng/ml)
  effect on Ca2+ elevation: significantly attenuated
[3]; LTB4/RANKL
  effect on TRAP intensity: completely prevented the increase
  effect on number of TRAP-positive cells: no effect
[3]; LTB4/RANKL, days 7 and 14
  effect on multinucleation: significant ELP-004–induced decreases
[3]; RANKL (100 ng/ml)
  effect on TRAP intensity: no impact
  effect on number of TRAP-positive cells: no impact
[3]; TNFα (2 ng/ml)/RANKL (1 ng/ml)
  effect on number of TRAP-positive cells: no significant effect
[3]; TNFα/RANKL
  effect on TRAP intensity increases: severely attenuated
[3]; TNFα/RANKL, P < 0.0005
  effect on number of multinuclear cells: significantly attenuated
[3]; mCSF (50 ng/ml) only
  effect on TRAP-positive cells: no effect
[3]; mCSF + RANKL (1 ng/ml)
  effect on TRAP-positive cells: no effect
[4]; RANKL
  effect on multinucleation: significantly inhibited
  effect on intensity of TRAP+ cells: not intensity
  effect on number of TRAP+ cells: inhibited the number
[4]; TNFα-induced osteoclasts
  effect on cell size: significantly reduced
[4]; TNFα/RANKL
  effect on multinucleation: significantly inhibited
  effect on intensity of TRAP+ cells: inhibited
  effect on number of TRAP+ cells: inhibited
